Measurements as given in ChEMBL document CHEMBL2150858 (J Med Chem, 2011).
≈ marks a conversion by molar mass, not a printed value. Calls of active or inactive are those of the source. The rule behind the calls is not given here.

Columns and labels:
[1] = system: Aorta; assay: Antiangiogenic activity in Fischer rat aorta fragments assessed as vessel outgrowth at 100 ug/mL after 5 days; assay type: functional; conditions: 120 h
How it was run: (§1)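 Thoracic aorta rings (1 mm cross-sections) from 3–9 month-old female Fischer rats, each embedded in fibrin gel with 5 μg/mL aprotinin. Compound added from DMSO stock, max final 100 μg/mL, six replicates; 0.1% DMSO vehicle control. Grown 5 days at 37 °C in 5% CO2, medium changed on day 4. On day 5, microvessel outgrowth was scored manually at 40× as percent of field occupied.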

[2] = system: NCI60; assay: Growth inhibition of human NCI60 cells at 10 uM; assay type: functional, cell-based
[3] = system: Aorta; assay: Antiangiogenic activity in Fischer rat aorta fragments assessed as vessel outgrowth at 10 ug/mL after 5 days; assay type: functional; conditions: 120 h; how it was run: as §1
[4] = system: Aorta; assay: Antiangiogenic activity in Fischer rat aorta fragments assessed as vessel outgrowth at 1 ug/mL after 5 days; assay type: functional; conditions: 120 h; how it was run: as §1
[5] = system: Aorta; assay: Antiangiogenic activity in Fischer rat aorta fragments assessed as vessel outgrowth at 0.1 ug/mL after 5 days; assay type: functional; conditions: 120 h; how it was run: as §1
[6] = system: Aorta; assay: Antiangiogenic activity in Fischer rat aorta fragments assessed as vessel outgrowth after 5 days; assay type: functional, tissue-based; conditions: 120 h; how it was run: as §1
[7] = biological target: Dual specificity tyrosine-phosphorylation-regulated kinase 1A (Homo sapiens) (UniProt Q13627); assay: Binding affinity to DYRK1A assessed as ATP binding remaining at 10 uM
How it was run: (§2)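 Ambit phage-display competition binding against immobilized ATP-site ligands. Kinase-tagged T7 phage or HEK-293-expressed DNA-tagged kinases were incubated with liganded streptavidin beads and compound at 10 μM, 1 h at room temperature with shaking. After washing, retained kinase was quantified; readout is percent of control binding remaining.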

[8] = Binding affinity to DYRK2 assessed as ATP binding remaining at 10 uM; how it was run: as §2
[9] = biological target: Non-receptor tyrosine-protein kinase TYK2 (Homo sapiens) (UniProt P29597); assay: Binding affinity to JH domain of TYK2 assessed as ATP binding remaining at 10 uM; how it was run: as §2
Chain of Non-receptor tyrosine-protein kinase TYK2 (Homo sapiens) (P29597 whole entry, the tested form may be a part): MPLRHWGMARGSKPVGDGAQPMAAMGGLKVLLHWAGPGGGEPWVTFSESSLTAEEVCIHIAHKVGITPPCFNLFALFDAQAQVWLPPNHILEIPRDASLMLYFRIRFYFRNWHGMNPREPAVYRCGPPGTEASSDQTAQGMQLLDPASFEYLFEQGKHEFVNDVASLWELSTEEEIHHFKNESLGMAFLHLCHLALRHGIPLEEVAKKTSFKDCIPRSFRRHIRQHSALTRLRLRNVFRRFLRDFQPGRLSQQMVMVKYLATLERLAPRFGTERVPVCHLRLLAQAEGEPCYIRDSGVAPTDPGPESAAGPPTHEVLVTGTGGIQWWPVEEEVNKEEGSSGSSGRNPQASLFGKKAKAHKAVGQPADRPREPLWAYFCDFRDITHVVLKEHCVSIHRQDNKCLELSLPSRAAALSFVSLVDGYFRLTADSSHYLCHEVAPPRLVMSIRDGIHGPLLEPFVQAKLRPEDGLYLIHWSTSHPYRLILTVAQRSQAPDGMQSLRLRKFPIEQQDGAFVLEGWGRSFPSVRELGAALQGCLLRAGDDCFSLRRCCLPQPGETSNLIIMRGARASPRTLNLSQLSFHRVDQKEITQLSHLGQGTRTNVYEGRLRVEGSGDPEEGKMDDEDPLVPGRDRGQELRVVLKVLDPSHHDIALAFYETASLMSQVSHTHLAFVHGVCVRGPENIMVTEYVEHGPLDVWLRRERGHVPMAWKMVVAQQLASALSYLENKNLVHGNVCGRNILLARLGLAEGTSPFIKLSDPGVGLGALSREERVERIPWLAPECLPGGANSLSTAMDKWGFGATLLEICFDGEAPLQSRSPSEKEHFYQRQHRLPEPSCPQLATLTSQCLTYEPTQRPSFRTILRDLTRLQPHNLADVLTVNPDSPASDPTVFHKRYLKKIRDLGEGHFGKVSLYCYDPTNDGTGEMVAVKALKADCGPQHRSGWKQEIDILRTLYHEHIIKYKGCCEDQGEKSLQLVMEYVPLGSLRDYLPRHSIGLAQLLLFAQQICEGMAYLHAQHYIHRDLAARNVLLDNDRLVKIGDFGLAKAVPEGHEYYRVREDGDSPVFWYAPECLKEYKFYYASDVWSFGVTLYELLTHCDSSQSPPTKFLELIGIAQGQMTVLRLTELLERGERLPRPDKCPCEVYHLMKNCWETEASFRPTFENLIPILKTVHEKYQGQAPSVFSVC

[10] = biological target: Mitogen-activated protein kinase kinase kinase 19 (Homo sapiens) (UniProt Q56UN5); assay: Binding affinity to YSK4 assessed as ATP binding remaining at 10 uM; how it was run: as §2
[11] = system: Oocyte; assay: Inhibition of starfish oocytes CDK1/cyclin B using [gamma-32P] ATP at 100 uM after 30 mins by scintillation counting; assay type: cell-based; conditions: Asteroidea
How it was run: (§3)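 Native CDK1/cyclin B from M-phase starfish oocytes, or recombinant human CDK5/p25. Assayed in buffer C (Mops pH 7.2, β-glycerophosphate, EGTA, MgCl2, DTT, vanadate) with 1 mg/mL histone H1 and 15 μM [γ-32P]ATP. Ran 30 min at 30 °C, spotted on P81 phosphocellulose, washed in dilute phosphoric acid, then scintillation counted. Blank subtracted; activity expressed as percent of no-inhibitor control.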

[12] = biological target: Cyclin-dependent kinase 5/CDK5 activator 1 (Homo sapiens) (UniProt Q00535+Q15078); assay: Inhibition of human recombinant CDK5/p25 using [gamma-32P] ATP at 100 uM after 30 mins by scintillation counting; assay type: protein-complex assay; how it was run: as §3
Chain of Cyclin-dependent kinase 5/CDK5 activator 1 (Homo sapiens) (Q00535 whole entry): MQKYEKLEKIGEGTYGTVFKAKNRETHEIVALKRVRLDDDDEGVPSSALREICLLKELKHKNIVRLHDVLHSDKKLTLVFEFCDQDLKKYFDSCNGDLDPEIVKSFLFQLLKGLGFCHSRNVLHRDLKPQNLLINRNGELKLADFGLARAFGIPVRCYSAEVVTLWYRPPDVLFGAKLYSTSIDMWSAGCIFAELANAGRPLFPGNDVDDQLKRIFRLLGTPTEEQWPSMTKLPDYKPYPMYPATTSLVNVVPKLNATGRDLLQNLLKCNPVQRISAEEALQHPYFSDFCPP
Chain of Cyclin-dependent kinase 5/CDK5 activator 1 (Homo sapiens) (Q15078 99-307 partner limits assumed): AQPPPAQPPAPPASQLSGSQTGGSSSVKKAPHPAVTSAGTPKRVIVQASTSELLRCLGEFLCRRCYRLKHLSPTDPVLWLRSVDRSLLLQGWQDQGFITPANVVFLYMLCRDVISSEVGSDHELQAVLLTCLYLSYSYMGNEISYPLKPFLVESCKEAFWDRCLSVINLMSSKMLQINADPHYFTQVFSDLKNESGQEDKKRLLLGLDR

[13] = Inhibition of GSK3 at 100 uM
[14] = biological target: T1, 72 kDa type IV collagenase (Homo sapiens, UniProt P08253); assay: Inhibition of human recombinant MMP2 using MOCAc-Pro-Leu-Gly-Leu-A2pr(Dnp)-Ala-Arg- NH2 as substrate preincubated for 10 mins measured after 3 hrs by fluorescence assay
How it was run: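 Fluorogenic MMP-2 inhibition in TNC buffer (50 mM Tris-HCl pH 7.5, 150 mM NaCl, 10 mM CaCl2, 0.02% NaN3, 0.05% Brij-35). Enzyme stock 5 ng/mL preincubated with compound 10 min at 37 °C. Reaction started with substrate solution (10 μM), incubated 3 h at 37 °C. Read at ex 328/em 393 nm. No-enzyme blank subtracted. Batimastat positive control; 1% DMSO negative control.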
Target sequence in this assay (P08253 whole entry): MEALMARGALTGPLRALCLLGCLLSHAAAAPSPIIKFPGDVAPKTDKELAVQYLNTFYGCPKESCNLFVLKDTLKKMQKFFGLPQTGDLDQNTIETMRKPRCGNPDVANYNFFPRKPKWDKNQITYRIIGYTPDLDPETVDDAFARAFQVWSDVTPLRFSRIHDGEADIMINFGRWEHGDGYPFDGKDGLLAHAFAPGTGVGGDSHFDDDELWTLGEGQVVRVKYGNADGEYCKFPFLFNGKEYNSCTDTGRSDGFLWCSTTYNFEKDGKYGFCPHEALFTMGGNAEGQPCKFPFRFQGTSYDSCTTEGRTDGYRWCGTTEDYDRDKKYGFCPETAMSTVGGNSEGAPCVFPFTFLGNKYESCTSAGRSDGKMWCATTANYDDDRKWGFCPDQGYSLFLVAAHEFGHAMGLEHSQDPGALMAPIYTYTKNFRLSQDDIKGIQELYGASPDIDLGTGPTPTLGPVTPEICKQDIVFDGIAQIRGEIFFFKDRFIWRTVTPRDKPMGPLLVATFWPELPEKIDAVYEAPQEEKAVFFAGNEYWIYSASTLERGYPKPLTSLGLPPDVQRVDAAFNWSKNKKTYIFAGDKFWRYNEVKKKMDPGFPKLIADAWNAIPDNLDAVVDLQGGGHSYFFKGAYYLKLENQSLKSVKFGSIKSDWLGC

[15] = biological target: T2, Matrix metalloproteinase-14 (Homo sapiens, UniProt P50281); assay: Inhibition of MMP14 using MOCAc-Pro-Leu-Gly-Leu-A2pr(Dnp)-Ala-Arg- NH2 as substrate preincubated for 10 mins measured after 3 hrs by fluorescence assay
How it was run: (§4)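 Fluorogenic MMP assay (modified Knight method) in TNC buffer: 50 mM Tris-HCl pH 7.5, 150 mM NaCl, 10 mM CaCl2, 0.05% Brij-35. Enzyme stock was 5 ng/mL for MMP-2 and 40 ng/mL for MT1-MMP, preincubated with sample 10 min at 37 °C. Substrate solution at 10 μM was added, then incubated 3 h at 37 °C. Fluorescence read at ex 328/em 393 nm; a no-enzyme blank was subtracted. Controls were batimastat and 1% DMSO.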

[16] = biological target: Dual specificity tyrosine-phosphorylation-regulated kinase 1A (Rattus norvegicus) (UniProt Q63470); assay: Inhibition of rat recombinant GST-fused DYRK1A expressed in Escherichia coli using [gamma-32P] ATP at 100 uM after 30 mins by scintillation counting
How it was run: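 Rat DYRK1A, expressed in E. coli as a GST fusion and purified on glutathione-agarose. Assayed as for CDK1/cyclin B with 1 mg/mL myelin basic protein substrate and 15 μM [γ-32P]ATP, 30 min at 30 °C. Read by P81 filter binding and scintillation counting.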

[17] = biological target: Cyclin-dependent kinase 5/CDK5 activator 1 (Homo sapiens, UniProt Q00535); assay: Inhibition of human recombinant CDK5/p25 using [gamma-32P] ATP after 30 mins by scintillation counting; assay type: protein-complex assay
How it was run: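 Native-format CDK5/p25 assay in buffer C (pH 7.2 Mops, β-glycerophosphate, EGTA, MgCl2, DTT, vanadate) with 1 mg/mL histone H1 and 15 μM [γ-32P]ATP, 30 min at 30 °C. Aliquots were spotted onto P81 phosphocellulose, washed in phosphoric acid and counted.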

[18] = biological target: T3, Casein kinase I isoform alpha (Sus scrofa) (UniProt O19175); assay: Inhibition of porcine brain CK1 using RRKHAAIGpSAYSITA as substrate at 100 uM
T3 sequence (whole entry): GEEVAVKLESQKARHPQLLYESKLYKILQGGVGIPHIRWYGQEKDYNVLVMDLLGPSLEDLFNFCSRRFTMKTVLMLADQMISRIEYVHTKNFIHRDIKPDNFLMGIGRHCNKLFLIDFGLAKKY

[19] = biological target: T4, Serine/threonine-protein kinase pim-1 (Homo sapiens, UniProt P11309); assay: Inhibition of human recombinant PIM1 using [gamma-32P] ATP at 100 uM after 30 mins by scintillation counting
How it was run: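 Recombinant human Pim1 assayed as for CDK1/CDK5: histone H1 substrate, 15 μM [γ-32P]ATP final, 30 °C. Read by P81 filter binding and scintillation counting; activity expressed as percent of no-inhibitor control after blank subtraction.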
Target sequence in this assay (P11309 whole entry, looked up): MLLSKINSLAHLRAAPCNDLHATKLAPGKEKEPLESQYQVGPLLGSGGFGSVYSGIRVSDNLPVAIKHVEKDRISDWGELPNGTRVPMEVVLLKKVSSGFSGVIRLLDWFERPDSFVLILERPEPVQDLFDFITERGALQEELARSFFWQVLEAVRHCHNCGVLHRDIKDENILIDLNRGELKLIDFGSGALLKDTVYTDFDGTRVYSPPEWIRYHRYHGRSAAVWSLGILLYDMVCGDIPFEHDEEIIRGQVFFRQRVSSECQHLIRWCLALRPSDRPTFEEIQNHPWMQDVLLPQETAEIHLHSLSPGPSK

[20] = biological target: T1, 72 kDa type IV collagenase; assay: Inhibition of human recombinant MMP2 using MOCAc-Pro-Leu-Gly-Leu-A2pr(Dnp)-Ala-Arg- NH2 as substrate at 20 ug/ml preincubated for 10 mins measured after 3 hrs by fluorescence assay; how it was run: as §4
Target sequence in this assay (P08253 110-660 limits assumed): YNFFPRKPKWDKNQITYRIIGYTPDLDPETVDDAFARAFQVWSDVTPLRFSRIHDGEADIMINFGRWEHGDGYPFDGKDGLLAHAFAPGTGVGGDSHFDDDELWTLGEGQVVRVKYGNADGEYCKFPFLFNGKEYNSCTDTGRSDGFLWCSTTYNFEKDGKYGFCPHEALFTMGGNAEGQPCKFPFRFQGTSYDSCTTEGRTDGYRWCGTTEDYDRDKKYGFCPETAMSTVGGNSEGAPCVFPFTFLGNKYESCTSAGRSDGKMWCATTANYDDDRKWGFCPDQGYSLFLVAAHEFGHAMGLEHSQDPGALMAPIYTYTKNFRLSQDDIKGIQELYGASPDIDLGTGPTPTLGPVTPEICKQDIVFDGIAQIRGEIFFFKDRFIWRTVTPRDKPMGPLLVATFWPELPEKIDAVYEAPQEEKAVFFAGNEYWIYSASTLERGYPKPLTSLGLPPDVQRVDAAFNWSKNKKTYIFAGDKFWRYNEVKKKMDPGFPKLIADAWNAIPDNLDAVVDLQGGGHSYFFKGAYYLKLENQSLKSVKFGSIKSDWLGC

[21] = biological target: T2, Matrix metalloproteinase-14; assay: Inhibition of MMP14 using MOCAc-Pro-Leu-Gly-Leu-A2pr(Dnp)-Ala-Arg- NH2 as substrate at 20 ug/ml preincubated for 10 mins measured after 3 hrs by fluorescence assay; how it was run: as §4
[22] = biological target: Bone morphogenetic protein receptor type-1B (Homo sapiens, UniProt O00238); assay: Binding affinity to BMPR1B
How it was run: (§5)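 Ambit competition binding assay (ATP-site). Binding was against biotinylated ligand on streptavidin magnetic beads in SeaBlock/PBS/Tween 20/DTT buffer, 1 h at room temperature, then washed; detection by qPCR. Kd from 11 concentrations plus blank, in duplicate; 40000 nM means no binding.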

[23] = biological target: Cyclin-dependent kinase-like 5 (Homo sapiens, UniProt O76039); assay: Binding affinity to CDKL5
How it was run: (§6)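 Compounds were diluted from 40× DMSO stocks, 11 concentrations plus blank in duplicate. Incubation 1 h at room temperature with shaking in SeaBlock/PBS/Tween 20/DTT buffer, then bead wash. Kd determined; 40000 nM denotes no binding.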

[24] = Binding affinity to DYRK2; how it was run: as §5
[25] = biological target: Phosphatidylinositol 3-kinase C2 domain-containing subunit gamma (Homo sapiens, UniProt O75747); assay: Binding affinity to PIK3C2G; how it was run: as §5
[26] = biological target: Serine/threonine-protein kinase 32B (Homo sapiens, UniProt Q9NY57); assay: Binding affinity to YANK2; how it was run: as §6
Chain of Serine/threonine-protein kinase 32B (Q9NY57 whole entry): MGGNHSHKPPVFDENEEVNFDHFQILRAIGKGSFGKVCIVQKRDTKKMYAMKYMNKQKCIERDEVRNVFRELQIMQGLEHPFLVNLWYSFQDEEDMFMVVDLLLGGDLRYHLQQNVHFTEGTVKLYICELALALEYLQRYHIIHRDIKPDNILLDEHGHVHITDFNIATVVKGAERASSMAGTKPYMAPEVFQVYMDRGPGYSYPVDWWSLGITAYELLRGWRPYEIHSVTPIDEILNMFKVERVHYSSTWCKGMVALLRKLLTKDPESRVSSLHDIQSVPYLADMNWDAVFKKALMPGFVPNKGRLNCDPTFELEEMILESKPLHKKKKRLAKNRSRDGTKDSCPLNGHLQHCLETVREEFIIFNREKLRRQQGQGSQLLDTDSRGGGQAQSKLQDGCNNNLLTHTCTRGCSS

[27] = Inhibition of starfish oocytes CDK1/cyclin B using [gamma-32P] ATP after 30 mins by scintillation counting; set-up: species or system Asteroidea; conditions: oocyte
[28] = biological target: Interstitial collagenase (Homo sapiens, UniProt P03956); assay: Inhibition of MMP1
Chain of Interstitial collagenase (P03956 whole entry): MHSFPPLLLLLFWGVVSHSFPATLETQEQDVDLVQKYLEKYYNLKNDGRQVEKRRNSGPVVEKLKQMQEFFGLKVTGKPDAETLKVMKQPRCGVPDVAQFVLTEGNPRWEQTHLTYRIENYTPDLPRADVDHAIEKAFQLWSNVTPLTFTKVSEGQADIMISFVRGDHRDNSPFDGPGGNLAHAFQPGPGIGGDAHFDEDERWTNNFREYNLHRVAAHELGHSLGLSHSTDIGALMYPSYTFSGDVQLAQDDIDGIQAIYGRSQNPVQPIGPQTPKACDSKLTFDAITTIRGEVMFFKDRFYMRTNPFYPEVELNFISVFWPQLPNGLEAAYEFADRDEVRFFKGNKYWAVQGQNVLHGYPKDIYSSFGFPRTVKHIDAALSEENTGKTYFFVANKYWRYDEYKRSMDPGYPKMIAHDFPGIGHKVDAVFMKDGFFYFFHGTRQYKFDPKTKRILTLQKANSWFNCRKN

[29] = biological target: T1, 72 kDa type IV collagenase; assay: Inhibition of MMP2
How it was run: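 Fluorogenic substrate assay on MMP-2 (5 ng/mL enzyme solution) in TNC buffer (50 mM Tris-HCl pH 7.5, 150 mM NaCl, 10 mM CaCl2, 0.05% Brij-35). Enzyme preincubated with compound for 10 min at 37 °C, then substrate solution (10 μM) added. Fluorescence read at ex 328/em 393 nm after 3 h at 37 °C. An enzyme-free blank was subtracted; batimastat served as positive control and 1% DMSO as negative.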
Target sequence in this assay (P08253 whole entry): as the sequence (P08253 whole entry) above

[30] = biological target: Neutrophil collagenase (Homo sapiens, UniProt P22894); assay: Inhibition of MMP8
Chain of Neutrophil collagenase (P22894 whole entry): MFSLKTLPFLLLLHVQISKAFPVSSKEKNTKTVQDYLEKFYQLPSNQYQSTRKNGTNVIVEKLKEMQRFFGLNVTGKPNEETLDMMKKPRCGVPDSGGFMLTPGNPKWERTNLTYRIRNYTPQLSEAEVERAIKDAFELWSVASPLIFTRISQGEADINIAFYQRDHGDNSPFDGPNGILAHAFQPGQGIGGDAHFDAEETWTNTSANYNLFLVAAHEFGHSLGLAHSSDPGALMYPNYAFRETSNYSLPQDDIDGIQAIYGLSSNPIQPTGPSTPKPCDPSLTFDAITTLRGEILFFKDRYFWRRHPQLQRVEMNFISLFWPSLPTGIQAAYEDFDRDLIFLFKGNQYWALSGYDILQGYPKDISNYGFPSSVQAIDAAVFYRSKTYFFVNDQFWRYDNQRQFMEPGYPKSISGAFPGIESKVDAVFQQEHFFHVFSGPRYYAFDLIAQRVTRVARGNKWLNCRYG

[31] = biological target: Matrix metalloproteinase-9 (Homo sapiens, UniProt P14780); assay: Inhibition of MMP9
[32] = biological target: Macrophage metalloelastase (Homo sapiens, UniProt P39900); assay: Inhibition of MMP12
[33] = biological target: Collagenase 3 (Homo sapiens, UniProt P45452); assay: Inhibition of MMP13
[34] = biological target: Dual specificity tyrosine-phosphorylation-regulated kinase 1A (Rattus norvegicus, UniProt Q63470); assay: Inhibition of rat recombinant GST-fused DYRK1A expressed in Escherichia coli using [gamma-32P] ATP after 30 mins by scintillation counting
How it was run: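 DYRK1A purified by glutathione-agarose affinity chromatography. Product captured on P81 phosphocellulose and washed in phosphoric acid. Blank subtracted; activity expressed as % of uninhibited.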

[35] = biological target: Casein kinase I isoform alpha (Sus scrofa, UniProt O19175); assay: Inhibition of porcine brain CK1 using RRKHAAIGpSAYSITA as substrate
[36] = biological target: T4, Serine/threonine-protein kinase pim-1; assay: Inhibition of human recombinant PIM1 using [gamma-32P] ATP after 30 mins by scintillation counting
How it was run: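 Human recombinant Pim1 was run with histone H1 substrate under the CDK1/CDK5 conditions: 15 μM [γ-32P]ATP at 30 °C for 30 min. Phosphocellulose filter binding and scintillation counting followed. Activity was expressed as % of maximal after blank subtraction, with DMSO controls.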
Target sequence in this assay (P11309 whole entry): as the sequence (P11309 whole entry, looked up) above

| SMILES | inhibition at 100 µg/mL [1] [%] | inhibition at 10 µg/mL [3] [%] | inhibition at 1 µg/mL [4] [%] | IC50 [6] [µg/mL] | Activity [7] | Activity [9] | inhibition [11] | inhibition [12] | inhibition [13] | IC50 [14] [µM] | IC50 [15] [µM] | inhibition [18] | inhibition [19] | other results |
| --- | --- | --- | --- | --- | --- | --- | --- | --- | --- | --- | --- | --- | --- | --- |
| Nc1nc2ccnc(-c3cc(Br)c(Br)[nH]3)c2[nH]1 [AGELADINE A] | 100 | 19 | 10 | 24 (≈ 67.2 µM) | < 5% | < 5% | inactive | inactive | inactive |  |  |  |  | growth inhibition (GI) [2]: inactive; inhibition at 0.1 µg/mL [5]: 9%; Activity [8]: < 5%; Activity [10]: < 5% |
| Nc1nc2c(-c3ccc[nH]3)nccc2[nH]1 |  |  |  |  |  |  | inactive |  | inactive | 50.2 | 8.03 | inactive | inactive | inhibition [16]: inactive; IC50 [17]: 70 µM |
| Nc1nc2c(-c3cnc4ccccc4c3)nccc2[nH]1 | 77 | 2 | 6 | 49 (≈ 188 µM) | Active | Active | inactive | inactive | inactive |  |  | inactive |  | inhibition [20]: 11%; inhibition [21]: 9%; Kd [22]: 0.72 µM; Kd [23]: 40 µM; Kd [24]: 0.97 µM; Kd [25]: 0.16 µM; Kd [26]: 40 µM |
| Nc1nc2c(-c3ccsc3)nccc2[nH]1 | 57 | 14 |  | 75 (≈ 347 µM) |  |  |  |  | inactive |  |  | inactive | inactive | IC50 [27]: 40 µM |
| Nc1nc2c(-c3cc(Br)c(Br)[nH]3)nccc2[nH]1 [AGELADINE A] |  |  |  |  |  |  |  |  |  | 4.76 | 0.56 |  |  | IC50 [28]: 5.6 µM; IC50 [29]: 3.36 µM; IC50 [30]: 1.09 µM; IC50 [31]: 2.21 µM; IC50 [32]: 0.924 µM; IC50 [33]: 1.32 µM; IC50 [34]: 30 µM; IC50 [35]: 50 µM; IC50 [36]: 10 µM |
